Experiments:
[1] = Cytotoxicity against human MIAPaCa2 cells assessed as cell growth inhibition at 1 uM after 48 hrs by MTT assay; format: functional; conditions: MIA PaCa-2, 48 h, read-out: GI
In short: (§1)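 Adherent lines at 70–75% confluence, grown at 37 °C in 5% CO2 with 10% FCS. Exposed 48 h to compound in DMSO (vehicle <0.2% v/v). MTT dye added 3 h before termination; formazan dissolved in DMSO, OD 570 nm with 620 nm reference. Growth inhibition expressed as % of untreated; IC50 taken from the dose series.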

[2] = Cytotoxicity against human HepG2 cells assessed as cell growth inhibition at 1 uM after 48 hrs by MTT assay; format: functional; conditions: HepG2, 48 h, read-out: GI; in short: as §1
[3] = Cell cycle arrest in human HL60 cells assessed as accumulation at subG0 phase at 1 uM after 24 hrs by propidium iodide-DNA fluorescence based FACS analysis (reference value: 5 %); format: functional; conditions: HL-60
In short: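 HL-60 cells seeded at 0.5 × 10^6 cells/ml, exposed 24 h to compound (DMSO vehicle, <0.2% v/v). Pelleted at 400×g, PBS-washed, fixed in 70% ethanol at 4 °C overnight. RNase A treatment at 37 °C for 1.30 h, then propidium iodide staining for 20 min. Flow cytometry on 10,000 events, FL2-A vs FL2-W; subG0 (apoptotic) and phase populations gated.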

[4] = system: HL-60; test: Induction of apoptosis in human HL60 cells assessed as cell shrinkage after 24 hrs phase contrast microscopic analysis; format: functional, cell-based
In short: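 HL-60 cells at 0.5 × 10^6 cells/ml treated 24 h with compound at 0.2, 0.5, 1 or 5 (DMSO vehicle). Treated and control cells photographed under a phase contrast microscope at 20× and scored for morphology.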

[5] = Lipophilicity, log P of the compound; format: physicochemical; conditions: octanol/water

What does the source list for `C[C@H]1[C@@H](OCCOc2cccc(C(=O)/C=C/c3ccc(O)cc3)c2)O[C@@H]2O[C@@]3(C)CC[C@H]4[C@H](C)CC[C@@H]1[C@@]24OO3`?
inhibition of growth at 1 µM [1]: 13%; inhibition of growth at 1 µM [2]: 29.6%; Activity [3]: 65%; Activity [4]: Dose-dependent effect; logP [5]: 6.33

For `C[C@H]1[C@@H](OCCOc2ccc(/C=C/C(=O)c3ccc(O)cc3)cc2)O[C@@H]2O[C@@]3(C)CC[C@H]4[C@H](C)CC[C@@H]1[C@@]24OO3`, which inhibition of growth at 1 µM [1] is on record?
Its inhibition of growth at 1 µM is 9.1%.

And the inhibition of growth at 1 µM [2]?
Its inhibition of growth at 1 µM is 23.8%.

And the Activity [4]?
The Activity was “Dose-dependent effect”.

What about the logP [5] of the same compound?
The logP was 6.33.

— ChEMBL document CHEMBL3865799, “Synthesis of a series of novel dihydroartemisinin monomers and dimers containing chalcone as a linker and their anticancer activity” (Eur J Med Chem, 2016)
